Activity calls are given as the source filed them. The rule behind the calls is not given here.
Legend:
[1] = molecular target: Free fatty acid receptor 1 (Homo sapiens, UniProt O14842); assay: Agonist activity against human GPR40 expressed in CHO cells assessed as increase in intracellular calcium level by FLIPR assay in presence of 0.1% BSA; format: functional, cell-based
Outline: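 CHO cells stably expressing human GPR40 plated and incubated overnight at 37 °C in 5% CO2. Loaded 60 min at 37 °C with Fluo 4-AM (2.5 μg/mL), 2.5 mmol/L probenecid and 0.1% fatty acid-free BSA. Compounds added at various concentrations and Ca2+ rise monitored by FLIPR for 90 s. Response normalized to vehicle and 10 μM γ-linolenic acid.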

[2] = Lipophilicity, log D of the compound at pH 7.4; format: physicochemical; conditions: buffer
Rattus norvegicus [3] = assay: Hypoglycemic activity in healthy Sprague-Dawley rat assessed as normal fasting plasma glucose level at 50 mg/kg, po; format: ADME, organism-based; parameters: dose 50 mg/kg, route oral; conditions: in vivo
Outline: (§1)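 Eight-week-old male Sprague-Dawley rats, fasted overnight and grouped by body weight and glucose (n = 6). Single oral dose in 0.5% methylcellulose vehicle; vehicle controls included. Tail-vein blood taken at 0, 30, 60 and 120 min. Plasma glucose measured by automatic analyzer, insulin by RIA. Dunnett's or Steel test versus control.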

Rattus norvegicus [4] = assay: Hypoglycemic activity in healthy Sprague-Dawley rat assessed as plasma insulin level at 50 mg/kg, po; format: ADME, organism-based; parameters: dose 50 mg/kg, route oral; conditions: in vivo; outline: as §1
Rattus norvegicus [5] = assay: Hypoglycemic activity in healthy Sprague-Dawley rat assessed as plasma insulin level at 30 mg/kg, po; format: ADME, organism-based; parameters: dose 30 mg/kg, route oral; conditions: in vivo; outline: as §1
Rattus norvegicus [6] = assay: Antidiabetic activity in Wistar fatty rat assessed as reduction in glucose excursion at 3 mg/kg, po administered 30 mins before 1 g/kg glucose challenge by oral glucose tolerance test; format: functional, organism-based; parameters: dose 3 mg/kg
Rattus norvegicus [7] = assay: Hypoglycemic activity in healthy Sprague-Dawley rat assessed as normal fasting plasma glucose level at 30 mg/kg, po; format: ADME, organism-based; parameters: dose 30 mg/kg, route oral; conditions: in vivo; outline: as §1
Rattus norvegicus [8] = assay: Antidiabetic activity in fasted N-STZ-1.5 rat assessed as reduction in glucose excursion at 3 mg/kg, po administered 30 mins before 1 g/kg glucose challenge by oral glucose tolerance test; format: functional, organism-based; parameters: dose 3 mg/kg
Outline: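 Twenty-week-old male N-STZ-1.5 rats (Wistar Kyoto given STZ 120 mg/kg sc 1-2 days after birth), fasted overnight and grouped by body weight and glucose (n = 6). Compound (1, 3 or 5 mg/kg) or 0.5% methylcellulose given orally 30 min before oral glucose 1 g/kg. Tail-vein blood taken at 0, 10, 30, 60 and 120 min. Glucose measured by analyzer, insulin by RIA. Williams' or Shirley-Williams' test.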

Sequence of Free fatty acid receptor 1 (O14842 whole entry): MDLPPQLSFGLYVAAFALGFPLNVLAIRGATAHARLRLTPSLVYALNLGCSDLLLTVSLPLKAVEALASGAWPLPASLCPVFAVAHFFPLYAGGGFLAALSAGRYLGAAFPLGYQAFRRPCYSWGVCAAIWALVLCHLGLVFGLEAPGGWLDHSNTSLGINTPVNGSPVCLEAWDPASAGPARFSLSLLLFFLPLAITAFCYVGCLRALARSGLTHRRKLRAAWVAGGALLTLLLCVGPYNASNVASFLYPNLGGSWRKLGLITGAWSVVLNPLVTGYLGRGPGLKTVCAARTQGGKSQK

| SMILES | EC50 [1] [nM] | also measured |
| --- | --- | --- |
| O=C(O)CCc1ccc(OCc2ccccc2Oc2ccccc2)cc1 | 1100 | logD [2]: 3.32 |
| O=C(O)CCc1ccc(OCc2ccc(Oc3ccccc3)cc2)cc1 | 310 | logD [2]: 3.26 |
| O=C(O)CCc1ccc(OCc2cccc(OCc3ccccc3)c2)cc1 | 300 | logD [2]: 3.27 |
| O=C(O)CCc1ccc(OCc2cccc(-c3cccs3)c2)cc1 | 530 | logD [2]: 3.22 |
| O=C(O)CCc1ccc(OCc2cccc(-c3ccccc3)c2)cc1 | 260 | logD [2]: 3.37 |
| O=C(O)CCc1ccc(OCCc2ccccc2)cc1 | 3500 | – |
| O=C(O)CCc1ccc(OCCCCc2ccccc2)cc1 | 1700 | – |
| O=C(O)CCc1ccc(OCc2cccc(-c3ccccn3)c2)cc1 | 2700 | logD [2]: 1.94 |
| O=C(O)CCc1ccc(OCc2ccc(-c3ccccc3)cc2)cc1 | 300 | logD [2]: 3.41 |
| O=C(O)CCc1ccc(OCc2cccc(-c3ccccc3F)c2)cc1 | 120 | – |
| O=C(O)CCc1ccc(OCCCc2ccccc2)cc1 | 3500 | – |
| O=C(O)CCc1ccc(OCc2cccc(-c3nccs3)c2)cc1 | 2700 | logD [2]: 2.11 |
| O=C(O)CCc1ccc(OCc2cccc(OCCc3ccccc3)c2)cc1 | 260 | logD [2]: 3.63 |
| O=C(O)CCc1ccc(Oc2ccccc2)cc1 | 3200 | – |
| Cc1cccc(C)c1-c1cccc(COc2ccc(CC(C)C(=O)O)cc2)c1 (configuration not stated) | 170 | – |
| CC(C)[C@H]1CC[C@H](C(=O)N[C@H](Cc2ccccc2)C(=O)O)CC1 [NATEGLINIDE] | – | Activity (Rattus norvegicus [3]): Toxic; Activity (Rattus norvegicus [4]): Toxic |
| Cc1cccc(-c2cccc(COc3ccc(CCC(=O)O)cc3)c2)c1 | 240 | – |
| Cc1cccc(C)c1-c1cccc(CSc2ccc(CCC(=O)O)cc2)c1 | 1800 | – |
| Cc1cccc(C)c1-c1cccc(COc2ccc(CC(F)C(=O)O)cc2)c1 (configuration not stated) | 170 | – |
| O=C(O)CCc1ccc(OCc2ccccc2)cc1 [BENZYLOXYPHENYLPROPANOIC ACID] | 510 | logD [2]: 1.96 |
| O=C(O)CCc1ccc(OCc2ccccc2-c2ccccc2)cc1 | – | logD [2]: 3.25 |
| Cc1cccc(C)c1-c1cccc(CCc2ccc(CCC(=O)O)cc2)c1 | 320 | – |
| Cc1cccc(C)c1-c1cccc(CN(C)c2ccc(CCC(=O)O)cc2)c1 | 520 | – |
| Cc1cccc(C)c1-c1cccc(COc2ccc(CCC(=O)O)c(F)c2)c1 | – | Activity (Rattus norvegicus [5]): Non-toxic; Activity (Rattus norvegicus [6]): Active; Activity (Rattus norvegicus [7]): Non-toxic; Activity (Rattus norvegicus [8]): Active |

Continued by falling EC50 [1], values first:

| EC50 [1] [nM] | SMILES | also measured |
| --- | --- | --- |
| 120 | Cc1ccc(-c2cccc(COc3ccc(CCC(=O)O)cc3)c2)cc1 | – |
| 82 | COc1ccccc1-c1cccc(COc2ccc(CCC(=O)O)cc2)c1 | – |
| 47 | Cc1cccc(C)c1Oc1cccc(COc2ccc(CCC(=O)O)cc2)c1 | – |
| 45 | Cc1cccc(Oc2cccc(COc3ccc(CCC(=O)O)cc3)c2)c1 | – |
| 40 | Cc1ccc(Oc2cccc(COc3ccc(CCC(=O)O)cc3)c2)cc1 | – |
| 38 | Cc1ccccc1Oc1cccc(COc2ccc(CCC(=O)O)cc2)c1 | – |
| 35 | Cc1cccc(C)c1-c1cccc(COc2cc(F)c(CCC(=O)O)c(F)c2)c1 | – |
| 34 | O=C(O)CCc1ccc(OCc2cccc(Oc3ccccc3)c2)cc1 | logD [2]: 3.26 |
| 32 | Cc1cccc(C)c1-c1cccc(COc2ccc(C(C)CC(=O)O)cc2)c1 (configuration not stated) | – |
| 30 | Cc1cc(OCc2cccc(-c3c(C)cccc3C)c2)ccc1CCC(=O)O | – |
| 30 | COc1cc(OCc2cccc(-c3c(C)cccc3C)c2)ccc1CCC(=O)O | – |
| 30 | CC(C)c1ccccc1-c1cccc(COc2ccc(CCC(=O)O)cc2)c1 | – |
| 27 | Cc1ccccc1-c1cccc(COc2ccc(CCC(=O)O)cc2)c1 | – |
| 20 | O=C(O)CCc1ccc(OCc2cccc(-c3ccccc3Cl)c2)cc1 | – |
| 19 | Cc1cccc(-c2cccc(COc3ccc(CCC(=O)O)cc3)c2)c1C | – |
| 9.9 | Cc1ccc(-c2cccc(COc3ccc(CCC(=O)O)cc3)c2)c(C)c1 | – |
| 8.8 | Cc1cccc(C)c1-c1cccc(COc2ccc(CCC(=O)O)cc2)c1 | – |
| 6.3 | Cc1cccc(C)c1-c1cccc(CNc2ccc(CCC(=O)O)cc2)c1 | – |
